Tests used:
[1] = Metabolic stability in human liver microsomes; format: in vitro ADME
Method in brief: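 Test compound (10 μM) preincubated 5 min at 37 °C with HLM (1 mg/mL) in 0.1 M phosphate buffer pH 7.4, then started with 2 mM NADPH under shaking at 37 °C. Samples at 0, 10, 20, 40 and 60 min quenched in cold acetonitrile with labetalol internal standard and centrifuged. Unchanged substrate and metabolites tracked; t1/2 and CLint from kinetic analysis.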

[2] = reference compounds of the solubility assay; cited from earlier work

Row | SMILES | intrinsic clearance ([1]; HLM, kinetic analysis in WebMetabase) [μL/min∗ mgprot] | half-life at 10 μM ([1]; human, liver microsomes, pH 7.4) [min] | equilibrium solubility of reference compounds [2] [µM]
1 | Cc1cc(-c2ccccc2)nc2nc(C(=O)Nc3ccccc3C(N)=O)nn12 [Compound 23] | 4.18 | 166 | –
2 | C[C@H]1O[C@@H](O[C@H]2[C@@H](O)C[C@H](O[C@H]3[C@@H](O)C[C@H](O[C@H]4CC[C@@]5(C)[C@H](CC[C@@H]6[C@@H]5C[C@@H](O)[C@]5(C)[C@@H](C7=CC(=O)OC7)CC[C@]65O)C4)O[C@@H]3C)O[C@@H]2C)C[C@H](O)[C@@H]1O [Digossin] | – | – | 84.0

— publication PMC7561591 (European Journal of Medicinal Chemistry, 2020)
